Several values for one entry are separate records, joined by “and”; a condition that tells them apart may be missing. Equal entries are not always repeated. One block for each molecule: values may come before it.
How the values were obtained:
Format in all cases: biochemical, Lytechinus pictus
[1] = system: cADPR-induced Ca^2+ release (RyRs); assay: cADPR-induced Ca^2+ release in sea urchin egg homogenate
Summary of the method: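 Egg homogenate from Lytechinus pictus diluted 20-fold over 3 h at 17°C in GluIM with ATP regeneration; 3 μM Fluo-3 final, calibrated with EGTA/CaCl2. Test compound or DMSO preincubated 2 min before 0.3 μM cADPR (sub-maximal). For the time course, 30 μM test compound was preincubated 10–120 s. cADPR concentration-response was run after 2 min with 30 μM or DMSO. Sigmoidal fits; mean ± SEM, n = 4–9.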

[2] = system: IP3-induced Ca^2+ release (IP3Rs); assay: IP3-induced Ca^2+ release in sea urchin egg homogenate
Summary of the method: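 Lytechinus pictus egg homogenate (GluIM, pH 7.2, with ATP-regenerating system) diluted 20-fold over 3 h at 17°C to 2.5% v/v. Fluo-3 3 μM final, ex 506/em 526 nm, stirred cuvette. Test compound or DMSO preincubated 2 min, then sub-maximal IP3 chosen from a dose-response curve. Signal calibrated to [Ca2+] with 0.5 mM EGTA then 10 mM CaCl2. Sigmoidal fit; mean ± SEM, n = 4–7.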

[3] = system: caffeine-induced Ca^2+ release (RyRs); assay: caffeine-induced Ca^2+ release in sea urchin egg homogenate; conditions: 10 mM caffeine
Summary of the method: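 Lytechinus pictus egg homogenate loaded with Ca2+ by 20-fold dilution over 3 h at 17°C in GluIM plus ATP-regenerating system; Fluo-3 3 μM final, stirred cuvette, ex 506/em 526 nm. Test compound preincubated 2 min, then 10 mM caffeine. Fluorescence converted to [Ca2+] using 0.5 mM EGTA and 10 mM CaCl2 for Fmin/Fmax. Sigmoidal concentration-response fit; mean ± SEM, n = 4–7.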

Structure (SMILES): c1ccc(CN(CCN(Cc2ccccn2)Cc2ccccn2)Cc2ccccn2)nc1 [TPEN, N,N,N’,N’- tetrakis(2-pyridylmethyl)ethylenediamine]
effect on cADPR-induced Ca^2+ release ([1]; preincubation 2 minutes, then 0.3 μM cADPR, magnitude and kinetics): inhibited cADPR-induced Ca^2+ release

Structure (SMILES): COc1ccccc1OCCNCC(O)COc1cccc2[nH]c3ccccc3c12 (stereo not drawn) [carvedilol]
inhibition of cADPR-induced Ca^2+ release (extent) ([1]; 0.3 μM cADPR, extent of inhibition at high carvedilol concentration): > 80%
time of preincubation to maximal suppression of cADPR-induced Ca^2+ release ([1]; carvedilol 30 μM, no further inhibition at longer incubations): ≤ 10 s
inhibition of IP3-induced Ca^2+ release (extent) ([2]; sub-maximal IP3, preincubation 2 minutes, Fig. 4): 47%
inhibition of caffeine-induced Ca^2+ release (extent) ([3]; preincubation 2 minutes): > 80%

Structure (SMILES): O=P(O)(O)O[C@@H]1[C@H](O)[C@H](O)[C@@H](OP(=O)(O)O)[C@H](OP(=O)(O)O)[C@H]1O [IP3, inositol 1,4,5-trisphosphate]
raw control ∆[Ca^2+] with IP3 ([2]; sub-maximal IP3, no inhibitor): 94 ± 1 nM

EC50 ([1]; read-out: EC50 of cADPR for Ca^2+ release (concentration-response curve), sea urchin egg homogenate, Fig. 2b): ~0.25 µM
Structure (SMILES): N=c1c2ncn3c2ncn1[C@@H]1O[C@H](COP(=O)(O)OP(=O)(O)OC[C@H]2O[C@@H]3[C@H](O)[C@@H]2O)[C@@H](O)[C@H]1O [cADPR]
raw control response ∆[Ca^2+] with cADPR ([1]; 0.3 μM cADPR, no inhibitor): 72 ± 5 nM and 76 ± 4 nM and 72 ± 4 nM and 85 ± 3 nM and 75 ± 4 nM

Structure (SMILES): Cn1c(=O)c2c(ncn2C)n(C)c1=O [caffeine]
raw control ∆[Ca^2+] with caffeine ([3]; no inhibitor): 80 ± 5 nM
